High-throughput results from PubChem.
OX1R antag-1: human HCRTR1 antagonism; O43613; CHO/OX1R cells, Fluo-8 calcium fluorescence, orexin A; inhibition, % at 5 µM; 0.43% of 330,000 active;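 active = inhibition above its plate's threshold, mean inhibition of all tested compounds on the plate plus 3 SD, cut at about 37% in these data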;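 note: 0% = orexin A challenge wells and 100% = SB-334867-A antagonist wells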
OX1R antag-2: OX1R (human) antagonism; O43613; OX1R-expressing cells, FRET antagonist read-out; inhibition, % at 6.6 µM; 1.8% of 330,000 active; AID 485270; in the data active = inhibition mostly above about 38%, no sharp cut-off; inactive = mostly below about 40%;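 note: 0% = agonist challenge alone and 100% = reference antagonist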
CHO parental Ca: signal in parental CHO cells, OX1R antagonist counter-screen. 0.63% of 330,000 active. inhibition, % at 5.6 µM. parental CHO-K1, ATP-induced calcium, Fluo-8 fluorescence;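 active = inhibition above that plate's mean sample inhibition plus 3 SD, cut at about 26% in these data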;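 note: 0% = ATP-challenged DMSO wells and 100% = DMSO wells without ATP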
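Assay system: untransfected parental CHO cell line. Also added: ATP agonist challenge. Dosing: one dose, 5.6 µM nominal. Measured by: Fluo-8 fluorescence. Read-out: % inhibition. Benchmarks: ATP wells versus no-ATP DMSO wells. Repeats: no replicates.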
TAAR1 antag: antagonists of human TAAR1 | inhibition, % at 3 µM | 1.5% of 360,000 active | CHO RD-HGA16 TAAR1, Fluo-8 calcium fluorescence, antagonist | Q96RJ0;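 active = inhibition above a per-plate cutoff, the mean inhibition of test compounds on that plate plus 3 SD, cut at about 49% in these data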;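 note: 0% = DMSO plus EC80 beta-PEA response and 100% = DMSO alone without agonist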
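test system = CHO RD-HGA16 cells bearing hTAAR1 | replication = singlicate | controls = DMSO-only wells and EC80 β-PEA-stimulated wells | reagent = EC80 β-phenethylamine stimulus | read-out basis = percent inhibition of PEA-evoked calcium signal, max/basal emission ratio | schedule = seeding 17-24 h prior, 75-min 37 °C, 30-min RT dye loading | signal = kinetic Fluo-8 calcium fluorescence measurement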
TAAR1 ag: human TAAR1 agonism. Q96RJ0. CHO RD-HGA16 TAAR1, Fluo-8 calcium fluorescence; vehicle wells 0%, saturating PEA agonist 100%. activation, % at 3 µM. 0.99% of 360,000 active. AID 624467;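 active = activation above the mean activation of all test compounds in the run plus 3 SD, cut at about 38% in these data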
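System: CHO RD-HGA16 cells carrying human TAAR1 plus Gα16; Incubation: 17-24 h seeding, 75 min 37 °C dye, 30 min RT; Measured by: Fluo-8 fluorescence, 5 s baseline then 140 s kinetic read; Control set: DMSO and PEA EC100; Replication: single well for each compound.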
GalR3 antag: human GalR3 antagonism | HEK293 GalR3-CNG cAMP membrane potential fluorescence; galR3 body fused to GalR1 C-terminus | inhibition, % at 3 µM | 0.44% of 360,000 active;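 active = inhibition above the screen-wide average plus 3 SD, cut at about 13% in these data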;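 note: forskolin and galanin both at EC90 stimulate the cells; cAMP rise reported by CNG channel membrane potential dye signal; 0% = forskolin plus galanin with DMSO and 100% = forskolin alone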
Target sequence (O60755 1-299 limits assumed): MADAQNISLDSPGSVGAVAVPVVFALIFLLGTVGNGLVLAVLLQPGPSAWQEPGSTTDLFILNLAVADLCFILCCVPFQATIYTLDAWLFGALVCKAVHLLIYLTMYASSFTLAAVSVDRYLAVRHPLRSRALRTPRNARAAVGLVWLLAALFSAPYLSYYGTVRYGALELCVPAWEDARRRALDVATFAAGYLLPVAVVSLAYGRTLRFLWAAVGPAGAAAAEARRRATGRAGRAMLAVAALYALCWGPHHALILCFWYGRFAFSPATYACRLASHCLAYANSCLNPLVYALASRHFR
OX1R HTRF confirm: OX1R (human) antagonism, HTRF confirmed. shares compounds with OX1R antag-2. OX1R-expressing cells, HTRF antagonist assay. inhibition, % at 6.6 µM. 49% of 1,800 active. AID 492964; in the data active = inhibition above about 55%;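 note: CHO cells expressing OX1R stimulated with orexin A at about EC80; 0% = agonist challenge alone and 100% = reference antagonist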
CHO-K1 HTRF: signal in parental CHO-K1 cells, OX1R antagonist counter-screen. shares compounds with OX1R antag-2. HTRF counterscreen. inhibition, % at 6.6 µM. 48% of 1,800 active. AID 493232; in the data active = inhibition above about 17%;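 note: 0% = agonist challenge with vehicle and 100% = vehicle alone without agonist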
* marks the source's active call; other numbers are inactive results; nt = no result shown. Hits are enriched below; roughly 4.3% of the tested compounds scored in any of these assays.

SMILES	OX1R antag-1	OX1R antag-2	CHO parental Ca	TAAR1 antag	TAAR1 ag	GalR3 antag	OX1R HTRF confirm	CHO-K1 HTRF
CC(=O)c1cc2c(cc1NC(=O)CSc1nnc(C3CC3)n1C)OCO2	nt	nt	nt	-3	3	-4	nt	nt
CN(CCN1CCOCC1)Cc1nc(-c2ccccc2)no1	-13	9	-1	2	-1	-3	nt	nt
Cn1ccnc1Sc1ccc(C(N)=O)cc1[N+](=O)[O-]	4	94*	5	-16	0	7	38	32*
Cc1ccc(S(=O)(=O)NCc2ccccn2)c(C)c1C	-1	20	-10	-9	0	-9	nt	nt
COCCN(C(=O)COC(=O)c1ccc2[nH]c(C)c(C)c2c1)c1c(N)n(Cc2ccccc2)c(=O)[nH]c1=O	-16	3	-24	-8	2	0	nt	nt
COc1ccccc1-c1cccc2c3c([nH]c12)[C@@H]1C[C@H]2[C@@H](C(=O)N1CC3)[C@H](C)ON2C	nt	nt	nt	-2	5	-3	nt	nt
COc1ccccc1C(=O)NCCCCNC(=O)c1ccccc1OC	14	79*	-10	-17	2	-6	59*	1
COc1ccc(-c2nn(CCC(=O)O)cc2/C=C2\SC(N)=NC2=O)cc1	22	77*	0	-6	1	-1	41	31*
CCCNC(=O)C1(C)CCN(Cc2cc(-c3ccccc3)on2)C1 (stereo not drawn)	nt	nt	nt	-27	1	-5	nt	nt
COc1ccc(N2C(=O)CC(NCc3ccncc3)C2=O)cc1 (stereo not drawn)	2	27	-1	-3	7	7	nt	nt
CCc1nc2ccc(C(=O)NCCCn3ccnc3)cn2c1N(C)C(=O)c1cccc(OC)c1	nt	nt	nt	-24	3	-6	nt	nt
CC(=O)N1CCN(C(=O)c2ccc(Cl)c(S(=O)(=O)N3CCc4ccccc43)c2)CC1	-7	7	-7	5	5	-2	nt	nt
Cc1ccc(C)c(NC(=O)c2cc([N+](=O)[O-])cc([N+](=O)[O-])c2)c1	-17	80*	-8	13	0	-7	38	41*
COc1ccc(NC2=C(NC(C)=O)C(=O)c3ccccc3C2=O)cc1	-15	97*	-11	1	3	-13	78*	96*
c1csc(-c2nnc(-c3ccc(N4CCOCC4)cc3)o2)c1	14	77*	-10	0	3	-2	83*	12
Cc1cccn2c(=O)c3cc(C#N)c(=O)n(-c4c(C)n(C)n(-c5ccccc5)c4=O)c3nc12	-19	147*	3	-9	14	4	53	55*
Cn1c(N=NC(=O)c2ccccc2)c(O)c2ccccc21	-15	137*	-23	2	2	-3	98*	52*
O=C(Nc1cccc(/C=C/c2ccccn2)c1)c1cc(Cl)ccn1	-13	80*	-9	9	0	-10	85*	12
CC(=O)N1C(=O)c2cccc3cccc(c23)C(=O)N1C(C)=O	-14	116*	-1	nt	nt	nt	41	65*
CCN(CC)C(=O)[C@H]1CC(CC(=O)NCCCn2ccnc2)C(=O)N2CCc3c([nH]c4ccc(OC)cc34)[C@]12C (stereo partly drawn)	0	10	-12	-12	3	-6	nt	nt
O=C(N/N=C/c1c(O)ccc2ccccc12)c1cccnc1	-16	16	17	3	16	-16	nt	nt
COc1cc(OC)cc(C(=O)Nc2cccc3cccnc23)c1	-3	81*	-12	-15	0	-7	75*	6
Nc1nnc(-c2cc3ccccc3oc2=O)s1	-18	152*	4	4	10	0	36	50*
O=C(NCc1nnnn1-c1ccc(F)cc1)c1cc2ccccc2o1	nt	nt	nt	-5	2	-5	nt	nt
